Converted amounts (≈) assume the structure as drawn. Where two headings read alike, the source gives them in different places.
Columns and labels:
[1] = molecular target: T1, NDM-1 (Klebsiella pneumoniae, UniProt C7C422); assay: Steady-state hydrolysis kinetics and UV difference spectra with purified NDM-1; assay type: biochemical; conditions: for hydrolysis monitored by UV difference spectroscopy: NDM-1, 200 : 1 S : E ratio, 220 nm to 300 nm; for K M: substrate hydrolysis by NDM-1, 30 °C, 10 mM HEPES, 200 mM NaCl pH 7.5, 20 μM ZnSO4
[2] = molecular target: T2, VIM-2 (Escherichia coli, UniProt Q5U7L7); conditions: CAZ hydrolysis by VIM-2, cited from earlier work
[3] = molecular target: T3, IMP-1 (Serratia marcescens, UniProt P52699); assay: Steady-state hydrolysis kinetics and UV difference spectra with purified IMP-1; assay type: biochemical; conditions: for hydrolysis monitored by UV difference spectroscopy: IMP-1, 200 : 1 S : E ratio, 220 nm to 300 nm
[4] = molecular target: T3, IMP-1; conditions: CAZ hydrolysis by IMP-1; cited from earlier work
[5] = molecular target: T2, VIM-2; assay: Steady-state hydrolysis kinetics and UV difference spectra with purified VIM-2; conditions: for hydrolysis monitored by UV difference spectroscopy: VIM-2, 200 : 1 S : E ratio, 220 nm to 300 nm
[6] = molecular target: T4, NDM-5 (Klebsiella pneumoniae, UniProt C7C422, M154L/V88L); conditions: CAZ hydrolysis by NDM-5; cited from earlier work
[7] = molecular target: T4, NDM-5; assay: Steady-state hydrolysis kinetics with purified NDM-5; assay type: biochemical; conditions: FDC hydrolysis by NDM-5, 30 °C, pH 7.5
How it was run: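 Purified enzyme in 10 mM HEPES, 200 mM NaCl pH 7.5 with 20 μM ZnSO4, at 30 °C. Initial velocities of substrate hydrolysis followed at 259 nm, Δε259 = −9430 M−1 cm−1, 0.1 cm path cuvette. kcat and KM derived from these initial-rate measurements.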

[8] = molecular target: T3, IMP-1; assay: Inhibition of nitrocefin hydrolysis by IMP-1; assay type: biochemical; conditions: 2 nM IMP-1, 5 min preincubation at 30 °C, 50 μM nitrocefin
How it was run: (§1)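 Recombinant MBL lacking its signal peptide, made in E. coli BL21(DE3) as His-tagged protein, Ni-affinity purified and TEV-cleaved (>95% pure). 2 nM enzyme preincubated 5 min at 30 °C with varied test compound, or its NDM-1 hydrolysis product, or none. Buffer: 10 mM HEPES, 200 mM NaCl pH 7.5, 20 μM ZnSO4. Nitrocefin 50 μM final; initial rates at 495 nm over 300 s. IC50 curves fitted; triplicate.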

[9] = tested on: E. coli DH10B cells harboring the pMBLe blaIMP-1 plasmid; assay: Broth microdilution MIC in ID-CAMHB, E. coli producing IMP-1; assay type: cell-based; conditions: Escherichia coli, higher levels of IMP-1 (IPTG-induced)
How it was run: (§2)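 Broth microdilution per CLSI in iron-depleted cation-adjusted Mueller–Hinton broth. DH10B carries the MBL gene on pMBLe with its native signal peptide under an IPTG-inducible promoter; inoculum in broth with 0–200 μM IPTG, final 5 × 10^5 CFU mL−1. Incubation 37 °C, 18 h; mode of three independent experiments. Enzyme levels by anti-strep-tag II immunoblot of drug-free growth wells, DnaK loading control.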

[10] = tested on: E. coli DH10B cells harboring the pMBLe blaNDM-1 plasmid; assay: Broth microdilution MIC in ID-CAMHB, E. coli producing NDM-1; assay type: cell-based
How it was run: as §2

[11] = tested on: E. coli (blaNDM-5); conditions: clinical E. coli before ten-fold increase in blaNDM-5 copy number; cited from earlier work
[12] = molecular target: T1, NDM-1; assay: Inhibition of nitrocefin hydrolysis by NDM-1; assay type: biochemical; conditions: 2 nM NDM-1, 5 min preincubation at 30 °C, 50 μM nitrocefin
How it was run: as §1

[13] = molecular target: T2, VIM-2; assay: Inhibition of nitrocefin hydrolysis by VIM-2; assay type: biochemical; conditions: 2 nM VIM-2, 5 min preincubation at 30 °C, 50 μM nitrocefin
How it was run: as §1

## CC(C)(O/N=C(\C(=O)N[C@@H]1C(=O)N2C(C(=O)[O-])=C(C[n+]3ccccc3)CS[C@H]12)c1csc(N)n1)C(=O)O [CAZ, ceftazidime]
[1]
  hydrolysis monitored by UV difference spectroscopy: can turnover
  K M: 45 ± 12 µM
[2]
  k cat /K M: 50000 M⁻¹ s⁻¹
[2]; standard deviations <10%
  K M: 72 µM
  k cat: 3.6 s⁻¹
[3]
  hydrolysis monitored by UV difference spectroscopy: can turnover
[4]
  K M: 44 ± 3 µM
  k cat: 8 ± 1 s⁻¹
  k cat /K M: 180000 M⁻¹ s⁻¹
[5]
  hydrolysis monitored by UV difference spectroscopy: can turnover
[6]
  K M: 86 ± 11 µM
  k cat: 15 s⁻¹
  k cat /K M: 180000 M⁻¹ s⁻¹

## CC(C)(O/N=C(\C(=O)N[C@@H]1C(=O)N2C(C(=O)[O-])=C(C[N+]3(CCNC(=O)c4ccc(O)c(O)c4Cl)CCCC3)CS[C@H]12)c1csc(N)n1)C(=O)O [FDC, cefiderocol]
[7]
  K M: 405 ± 40 µM
  k cat: 75 ± 3 s⁻¹
[8]
  inhibition of nitrocefin hydrolysis activity: inhibited
[9]
  MIC: 0.06 µg/mL (≈ 0.0798 µM)
[10]; E. coli laboratory strain, NDM-1 overproduction vs basal level
  increase in MIC values: 16 fold
[10]; Escherichia coli, ID-CAMHB, higher levels of NDM-1 (IPTG-induced)
  MIC: 0.5 µg/mL (≈ 0.665 µM)
[1]
  hydrolysis monitored by UV difference spectroscopy: efficiently hydrolyzes
  K M: 443 ± 59 µM
[11]
  MIC: 2 µg/mL (≈ 2.66 µM)
[3]; FDC hydrolysis by IMP-1, 30 °C, pH 7.5
  K M: 300 ± 120 µM
[3]
  hydrolysis monitored by UV difference spectroscopy: negligible activity
[5]; FDC hydrolysis by VIM-2, 30 °C, pH 7.5
  K M: 250 ± 80 µM
[5]
  hydrolysis monitored by UV difference spectroscopy: negligible activity
[12]
  inhibition of nitrocefin hydrolysis activity: largely unperturbed
[13]
  inhibition of nitrocefin hydrolysis activity: inhibited

From paper PMC12152739 (Chemical Science, 2025)
